In ChEMBL document CHEMBL4393712, “Discovery of chalcone-modified estradiol analogs as antitumour agents that Inhibit tumour angiogenesis and epithelial to mesenchymal transition” (Eur J Med Chem, 2019):
The source made the active and inactive calls. No cut-off for these calls is given here.

Key:
Chorioallantoic membrane = test: Antiangiogenic activity in chicken chorioallantoic membrane assessed as reduction in neovascularization at 50 ug/ml measured after 72 hrs by CAM assay; format: functional; conditions: Gallus gallus
Summary of the method: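 Fertilized chicken eggs incubated 6 days at 37 °C; shell windowed and CAM treated (compounds and controls at […] as printed; saline vehicle control). Eggs re-incubated humidified; membranes fixed and harvested after 72 h. Angiogenesis scored by counting blood vessels and imaging neovascular zones; ten eggs per group.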

PC-3 = test: Cytotoxicity against human PC3 cells assessed as reduction in cell viability measured after 48 to 72 hrs by MTT assay; format: cell-based
Summary of the method: (§1)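 Cells seeded at 3 × 10^3 per well in 96-well plates, incubated overnight, then given fresh medium with a range of drug concentrations for 48 h or 72 h. MTT added (final 500 µg/mL) for 4 h, formazan dissolved in DMSO, absorbance at 570 nm; IC50 derived. Mean ± SD of 3 independent tests.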

HUVEC = test: Cytotoxicity against HUVEC assessed as reduction in cell viability measured after 48 to 72 hrs by MTT assay; format: cell-based; conditions: human; summary of the method: as §1
SK-N-SH = test: Antitumour activity against human SK-N-SH cells assessed as cell growth inhibition measured after 72 hrs by SRB assay; format: functional, cell-based
Summary of the method: (§2)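 Exponentially growing cells trypsinized, seeded at 5 × 10^4 cells/mL in 96-well plates, cultured overnight, then exposed to compounds for 72 h. Cells fixed with 10% TCA 1 h, stained with SRB 15 min, dye dissolved in Tris-HCl, absorbance read; 50% growth-inhibitory concentration calculated.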

[1] = Toxicity in nude mouse xenografted with human MCF7 cells assessed as liver edema at 45 mg/kg/day, ip administered for 21 days by HE staining analysis; format: organism-based; conditions: in vivo, 504 h
B16 = test: Antitumour activity against mouse B16 cells assessed as cell growth inhibition measured after 72 hrs by SRB assay; format: functional, cell-based; conditions: B16, 72 h; summary of the method: as §2
ECa-109 cell line = test: Antitumour activity against human EC109 cells assessed as cell growth inhibition measured after 72 hrs by SRB assay; format: functional, cell-based; conditions: ECa-109, 72 h; summary of the method: as §2
[2] = Hepatotoxicity in nude mouse xenografted with human MCF7 cells assessed as increase in serum alkaline phosphatase level at 45 mg/kg/day, ip administered for 21 days by biochemical automatic analyzer; format: toxicity, organism-based; conditions: in vivo, 504 h
[3] = Toxicity in nude mouse xenografted with human MCF7 cells assessed as decrease in body weight at 45 mg/kg/day, ip administered for 21 days; format: organism-based; conditions: in vivo, 504 h
Summary of the method: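 Nude mice (male/female, 4–6 weeks) injected subcutaneously in right forelimb with 5 × 10^7 MCF-7 cells in 200 µL saline; at mean tumour 100 mm3 randomized (n = 5/group): saline 0.2 mL/day, 22.5 or 45 mg/kg/day ip for 21 days. Body weight and tumour volume (length × width²/2) every other day; tumours weighed at day 21.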

[4] = Hepatotoxicity in nude mouse xenografted with human MCF7 cells assessed as increase in serum alanine transaminase level at 45 mg/kg/day, ip administered for 21 days by biochemical automatic analyzer; format: toxicity, organism-based; conditions: in vivo, 504 h
GES1 = test: Cytotoxicity against human GES-1 cells assessed as reduction in cell viability measured after 48 to 72 hrs by MTT assay; format: cell-based; summary of the method: as §1
SMMC-7721 = test: Antitumour activity against human SMMC7721 cells assessed as cell growth inhibition measured after 72 hrs by SRB assay; format: functional, cell-based; conditions: SMMC-7721, 72 h; summary of the method: as §2
A549 = test: Antitumour activity against human A549 cells assessed as cell growth inhibition measured after 72 hrs by SRB assay; format: functional, cell-based; conditions: A549, 72 h; summary of the method: as §2
[5] = Hepatotoxicity in nude mouse xenografted with human MCF7 cells assessed as increase in serum aspartate transaminase level at 45 mg/kg/day, ip administered for 21 days by automatic biochemical analyzer; format: toxicity, organism-based; conditions: in vivo, 504 h
MGC-803 [6] = test: Antitumour activity against human MGC803 cells assessed as cell growth inhibition measured after 72 hrs by SRB assay; format: functional, cell-based; conditions: MGC-803, 72 h; summary of the method: as §2
MGC-803 [7] = test: Cytotoxicity against human MGC803 cells assessed as reduction in cell viability measured after 48 to 72 hrs by MTT assay; format: cell-based; summary of the method: as §1

Q: With `COc1cc2c(cc1O)CC[C@@H]1[C@@H]2CC[C@]2(C)[C@@H](O)CC[C@@H]12` [2-METHOXYESTRADIOL] as the compound, how does the inhibition (Chorioallantoic membrane) read?
A: Its inhibition is “Active”.

Q: What about the Activity (PC-3) of the same compound?
A: The Activity was “Toxic”.

Q: And the Activity (HUVEC)?
A: The Activity was “Toxic”.

Q: And the IC50 (SK-N-SH)?
A: Its IC50 is 1.6 µM.

Q: And the Activity [1]?
A: The Activity was “Toxic”.

Q: And the IC50 (B16)?
A: Its IC50 is 3.4 µM.

Q: What about the IC50 (ECa-109 cell line) of the same compound?
A: Its IC50 is 4.1 µM.

Q: And the Activity [2]?
A: Its Activity is “Toxic”.

Q: What about the Activity [3] of the same compound?
A: The Activity was “Toxic”.

Q: And the Activity [4]?
A: Its Activity is “Toxic”.

Q: What about the Activity (GES1) of the same compound?
A: Its Activity is “Toxic”.

Q: What about the IC50 (SMMC-7721) of the same compound?
A: The IC50 was 8.4 µM.

Q: What about the IC50 (A549) of the same compound?
A: Its IC50 is 1.1 µM.

Q: And the Activity [5]?
A: Its Activity is “Toxic”.

Q: And the IC50 (MGC-803 [6])?
A: Its IC50 is 4 µM.

Q: And the Activity (MGC-803 [7])?
A: The Activity was “Toxic”.
